Experimental findings from the RNAGym collection of RNA variant scans (doi:10.1126/science.aae0568) are described below.

Variants at the floor of the assay were thinned out.

Sequences and labels used below:
B1: tRNA (parent)
chain: GUUCCGUUGGCGUAAUGGUAACGCGUCUCCCUCCUAAGGAGAAGACUGCGGGUUCGAGUCCCGUACGGAACG

The variants in the data set derive from B1. Nature of the data set: yeast fitness relative to wild type (ratio to wild type); higher = fitter; tRNA-Arg(CCU), competitive growth, 37 C, YPD. The method in brief:
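Variants of the tRNA-Arg(CCU) gene, chemically synthesised with a 3% per-site mutation rate at 69 sites, were placed at the native genomic locus in Saccharomyces cerevisiae. The pooled strains were competed in YPD at 37°C for 24 hours in six parallel replicates. Gene amplicons from the start population and from each end population were read by 100-nucleotide paired-end sequencing. Darwinian fitness relative to wild type came from changes in genotype frequencies; genotypes needed ≥ 100 starting reads, and estimates < 0.5 were set to 0.5.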
Turning to GUUCCGUUGGCGUAAUGGUAACGCGUCUCCCCCCUAAGGCGAAGACUCCGGGUUCGAGUCCCGUACGGAACG [U32C A40C G48C], the yeast fitness is at most 0.5. To GUUCCGUUGGCGUAAUGGUAACGCGUCUCCCACCUAAGGAGAAGACUACGGGUUCGAGUCCCGUACGGAACG [U32A G48A] belongs 0.673; to GUUCCGUUGGCGUAAUGGUAACGCGUCUCCCCCCUCAGGAGAAGACUGCGGCUUCGAGUCCCGUAUGGAACG [U32C A36C G52C C66U], at most 0.5. To GUUCCGUUGGCGUAAUGGUAACGCGUCUCCCCCCUAAGGAGACGACUGCGGGUUAGCGUCCCGUACGGAACG [U32C A43C C55A A57C] belongs at most 0.5; to GUUCCGUUGGCGUAAUGGUAACGCGUCUCCCACCUAAGGAGAAGACUGCAGGUUCGAGUCCCGUACGGAACG [U32A G50A], 0.783; to GUUCCGUUGGCGUAAUGGUAACGCGUCUCCCACCUAAGAAGAAGACUGCGGGUACGAGUCCCGUAAGGAACG [U32A G39A U54A C66A], at most 0.5.

Consider GUUCCGUUGGCGUAAUGGUAACGCGUCUCCCCCCUAAGGAGCACACUGCGGGUUCGAGUCCCGUACGGCACG [U32C A42C G44C A69C], for which the yeast fitness is at most 0.5.

Regarding GUUCCGUUGGCGUAAUGGUAACGCGUCUCCCACCUAAGGAGAAGACUGCGGGUUCGAAUCCCGUACGGAACG [U32A G58A], the yeast fitness is 0.781. To GUUCCGUUGGCGUAAUGGUAACGCGUCUCCCACCUAAGGAGAAGACUGCGGGUUCGAGUCCCGUACCGAACG [U32A G67C] belongs 0.732; to GUUCCGUUGGCGUAAUGGUAACGCGUCUCCCCCCUAAGGAGUAGACUGCGGGUUCGACUCCCGUACGGAACG [U32C A42U G58C], 0.623.

As to GUUCCGUUGGCGUAAUGGUAACGCGUCUCCCCCCUAUGGAGAAAACUGCGGGUUCGAGUCCCGUACGGAGCG [U32C A37U G44A A70G], the yeast fitness was at most 0.5.

Consider GUUCCGUUGGCGUAAUGGUAACGCGUCUCCCCCCUAAGGAGAAGGCUGCGGGUUCGAGUCCCGUACGGAACG [U32C A45G], for which the yeast fitness came to 0.91. To GUUCCGUUGGCGUAAUGGUAACGCGUCUCCCCCCUAAGGAGAAGCCUGCGGGUUCGAGUCCCGUACGGAACG [U32C A45C] belongs 0.864; to GUUCCGUUGGCGUAAUGGUAACGCGUCUCCCCCCUAAGGAGAAGUCUGCGGGUUCGAGUCCCGUACGGAACG [U32C A45U], 0.942; to GUUCCGUUGGCGUAAUGGUAACGCGUCUCCCCCCUAAGGAGUAGACUGCGGGUUCGAGUCCCGAGCGGAACG [U32C A42U U64A A65G], at most 0.5.

In the case of GUUCCGUUGGCGUAAUGGUAACGCGUCUCCCACCUAAGGAAAAGACUGCGGGUUCGAGUCACGUACGGAACG [U32A G41A C61A], the yeast fitness was at most 0.5. Regarding GUUCCGUUGGCGUAAUGGUAACGCGUCUCCCCCCUAAGGAGCACACUGCGGCUUCGAGUCCCGUACGGAACG [U32C A42C G44C G52C], the yeast fitness was found to be 0.548.

GUUCCGUUGGCGUAAUGGUAACGCGUCUCCCCCCUAAGGAGAAGACUGCGGGUUCGAGUCCCGUUCGUAACG [U32C A65U G68U]: the yeast fitness was found to be 0.622. To GUUCCGUUGGCGUAAUGGUAACGCGUCUCCCCCCUAAGGAGAAGACUGCGGGUUCGAGUCCCGUACGGAGCG [U32C A70G] belongs 0.942; to GUUCCGUUGGCGUAAUGGUAACGCGUCUCCCCCCUAAGGUGAAGACUGCGGGUUCGAGUCCCGUACGGAUCG [U32C A40U A70U], 0.784; to GUUCCGUUGGCGUAAUGGUAACGCGUCUCCCCCCUAAGGAGUACACUGCGGGUACGAGUCCCGUACGGAACG [U32C A42U G44C U54A], at most 0.5.

Turning to GUUCCGUUGGCGUAAUGGUAACGCGUCUCCCCCCUAAGGAGAAGACUGCGGGUUCGAGUCCCGUACGGGACG [U32C A69G], the yeast fitness is 0.882. To GUUCCGUUGGCGUAAUGGUAACGCGUCUCCCCCCUAAGGAGAAGACUGCGGGUUCGAGUCCCGUACGGUACG [U32C A69U] belongs 0.926. In the case of GUUCCGUUGGCGUAAUGGUAACGCGUCUCCCCCCUAAGGAGAAGUCUGGGGGUUGGAGUCCCGUACCGAACG [U32C A45U C49G C55G G67C], the yeast fitness is at most 0.5. Take GUUCCGUUGGCGUAAUGGUAACGCGUCUCCCCCCUAAGGAGAGGACUGCGGAUUCGAGUCGCGUACGGAACG [U32C A43G G52A C61G]: the yeast fitness came to 0.532. To GUUCCGUUGGCGUAAUGGUAACGCGUCUCCCCCCUAAGGAGAAGACUGCGGGUUCGAGUCCCGUCCGGAACG [U32C A65C] belongs 1.03. To GUUCCGUUGGCGUAAUGGUAACGCGUCUCCCCCCUAAGGAGAAGACUGCGGGUUCGAGUCCCGUUCGGAACG [U32C A65U] belongs 0.957; to GUUCCGUUGGCGUAAUGGUAACGCGUCUCCCCCCUAAGGAGAAGACUGCGGGUUCGAGUCCCGUGCGGAACG [U32C A65G], 0.936. Turning to GUUCCGUUGGCGUAAUGGUAACGCGUCUCCCCCCUAAGGAGAGGACUGCGGGUUCGAGUCCCGUACGGAGCG [U32C A43G A70G], the yeast fitness came out at 0.708. To GUUCCGUUGGCGUAAUGGUAACGCGUCUCCCACCUAAGGAGAAGACUGCGGGCUCGAGUCCCGUACGGCACG [U32A U53C A69C] belongs at most 0.5; to GUUCCGUUGGCGUAAUGGUAACGCGUCUCCCACCUAAGGAGAAGACUGCGGGUUCGAGCCCCGUACGGCACG [U32A U59C A69C], at most 0.5. To GUUCCGUUGGCGUAAUGGUAACGCGUCUCCCACCUAAGGAGAAGACUGCGGGUUCAAGUCCCGUACGGUACG [U32A G56A A69U] belongs 0.554; to GUUCCGUUGGCGUAAUGGUAACGCGUCUCCCCCCUAAGGAGCAAACUGCGGGAUCGAGUCCCGUACGGAACG [U32C A42C G44A U53A], at most 0.5. To GUUCCGUUGGCGUAAUGGUAACGCGUCUCCCACCUAAGGAGAAGACUGCGGGUCUGAGUCCCGUACGGAACG [U32A U54C C55U] belongs at most 0.5; to GUUCCGUUGGCGUAAUGGUAACGCGUCUCCCCCCUAUGGAGAAGACUGCGGGUUCCUGUCCCGUACGGAACG [U32C A37U G56C A57U], at most 0.5; to GUUCCGUUGGCGUAAUGGUAACGCGUCUCCCCCCUAAGGAGGAGACUGCGGGUUCGAGUCCCGUACGGAACG [U32C A42G], 0.861. With GUUCCGUUGGCGUAAUGGUAACGCGUCUCCCCCCUAAGGAGCAGACUGCGGGUUCGAGUCCCGUACGGAACG [U32C A42C], the yeast fitness stood at 0.866.
